Source: ChEMBL document CHEMBL4257579, “Analogs of penfluridol as chemotherapeutic agents with reduced central nervous system activity” (Bioorg Med Chem Lett, 2018)

Legend:
[1] = molecular target: D(3) dopamine receptor (Homo sapiens, UniProt P35462); assay: Displacement of [3H]N-methylspiperone from human dopamine D3 receptor expressed in HEK293T cells by radioligand binding assay relative to control; type: cell-based; set-up: concentration or dose not given beside the values; details: concentration not given here
Chain of D(3) dopamine receptor (P35462 whole entry): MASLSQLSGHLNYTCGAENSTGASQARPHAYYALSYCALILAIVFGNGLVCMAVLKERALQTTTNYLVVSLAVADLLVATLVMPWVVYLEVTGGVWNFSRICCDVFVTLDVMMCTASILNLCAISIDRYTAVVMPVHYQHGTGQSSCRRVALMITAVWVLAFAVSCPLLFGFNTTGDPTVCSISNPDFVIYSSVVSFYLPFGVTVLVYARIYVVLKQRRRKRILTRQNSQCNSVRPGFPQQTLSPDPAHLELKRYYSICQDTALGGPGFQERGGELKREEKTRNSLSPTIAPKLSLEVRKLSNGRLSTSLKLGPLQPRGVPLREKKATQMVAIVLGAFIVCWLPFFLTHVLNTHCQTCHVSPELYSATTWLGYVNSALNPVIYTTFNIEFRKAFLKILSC

[2] = molecular target: T1, Sodium-dependent dopamine transporter (Homo sapiens, UniProt Q01959); assay: Displacement of [3H]WIN35428 from human DAT expressed in HEK cells by radioligand binding assay; type: cell-based
T1 sequence (Q01959 whole entry): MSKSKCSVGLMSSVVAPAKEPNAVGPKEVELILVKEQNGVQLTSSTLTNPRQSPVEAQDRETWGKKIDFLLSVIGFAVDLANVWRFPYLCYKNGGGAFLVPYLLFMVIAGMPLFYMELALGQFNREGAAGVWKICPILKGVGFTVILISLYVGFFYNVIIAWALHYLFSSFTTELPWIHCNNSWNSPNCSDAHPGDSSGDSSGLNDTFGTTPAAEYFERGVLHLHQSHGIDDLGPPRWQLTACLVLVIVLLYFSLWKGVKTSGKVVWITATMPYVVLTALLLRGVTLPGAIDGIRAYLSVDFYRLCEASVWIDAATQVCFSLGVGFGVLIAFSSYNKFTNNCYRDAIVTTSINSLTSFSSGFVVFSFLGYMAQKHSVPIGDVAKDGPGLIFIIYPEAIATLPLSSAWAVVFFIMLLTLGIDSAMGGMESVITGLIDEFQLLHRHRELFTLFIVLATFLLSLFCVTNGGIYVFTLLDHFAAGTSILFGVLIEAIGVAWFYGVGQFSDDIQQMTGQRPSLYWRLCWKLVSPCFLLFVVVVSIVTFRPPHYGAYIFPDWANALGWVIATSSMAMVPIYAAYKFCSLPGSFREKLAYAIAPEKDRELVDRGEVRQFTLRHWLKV

[3] = Drug distribution in C57BL/6J mouse adipose tissue at 5 mg/kg, ip treated daily for 7 consecutive days measured after 24 hrs post last dose by LC/MS/MS analysis; type: ADME, organism-based; details: in vivo
Method in brief: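 Female C57BL6 mice dosed 5 mg/kg i.p. once daily for seven consecutive days; sacrificed 24 h after last injection, organs stored at −80 °C. Plasma, brain, lungs and adipose tissue analysed by LC-MS/MS for drug concentration (nM); n = 5.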

[4] = system: Lewis lung carcinoma cell line; assay: Cytotoxicity against mouse LLC cells harboring […] assessed as reduction in cell viability after 72 hrs by MTT assay; type: functional, cell-based
Method in brief: (§1)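 Cells exposed to compounds; viability read at 24, 48 and 72 h. Every experiment run in triplicate.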

[5] = molecular target: T2, 5-hydroxytryptamine receptor 2A (Homo sapiens, UniProt P28223); assay: Displacement of [3H]Ketanserin from 5-HT2A receptor (unknown origin) by radioligand binding assay relative to control; set-up: concentration or dose not given beside the values; details: concentration not given here
T2 sequence (P28223 whole entry): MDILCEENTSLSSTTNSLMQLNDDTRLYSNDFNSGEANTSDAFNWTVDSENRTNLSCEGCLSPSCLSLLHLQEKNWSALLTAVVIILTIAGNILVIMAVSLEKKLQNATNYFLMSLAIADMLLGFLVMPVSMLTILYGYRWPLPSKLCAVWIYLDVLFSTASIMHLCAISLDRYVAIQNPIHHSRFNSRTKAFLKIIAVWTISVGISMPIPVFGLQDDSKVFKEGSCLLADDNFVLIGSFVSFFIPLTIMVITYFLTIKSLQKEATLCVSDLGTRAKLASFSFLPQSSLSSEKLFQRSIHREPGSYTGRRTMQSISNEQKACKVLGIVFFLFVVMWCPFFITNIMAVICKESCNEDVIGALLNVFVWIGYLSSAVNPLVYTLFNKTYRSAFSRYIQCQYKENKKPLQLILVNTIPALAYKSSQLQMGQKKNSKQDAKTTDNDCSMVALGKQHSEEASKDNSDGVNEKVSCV

[6] = molecular target: T1, Sodium-dependent dopamine transporter; assay: Displacement of [3H]WIN35428 from human DAT expressed in HEK cells by radioligand binding assay relative to control; type: cell-based
[7] = molecular target: T3, 5-hydroxytryptamine receptor 6 (Homo sapiens, UniProt P50406); assay: Displacement of [3H]LSD from human 5-HT6 receptor expressed in HEK cells by radioligand binding assay relative to control; type: cell-based; set-up: concentration or dose not given beside the values; details: concentration not given here
[8] = molecular target: T4, 5-hydroxytryptamine receptor 2B (Homo sapiens, UniProt P41595); assay: Displacement of [3H]LSD from human 5-HT2B receptor expressed in HEK cells by radioligand binding assay; type: cell-based; details: read-out: Ki
[9] = molecular target: T5, Kappa-type opioid receptor (Homo sapiens, UniProt P41145); assay: Displacement of [3H]U69593 from KOR (unknown origin) expressed in HEK cells by radioligand binding assay relative to control; type: cell-based; set-up: concentration or dose not given beside the values; details: concentration not given here
T5 sequence (P41145 whole entry): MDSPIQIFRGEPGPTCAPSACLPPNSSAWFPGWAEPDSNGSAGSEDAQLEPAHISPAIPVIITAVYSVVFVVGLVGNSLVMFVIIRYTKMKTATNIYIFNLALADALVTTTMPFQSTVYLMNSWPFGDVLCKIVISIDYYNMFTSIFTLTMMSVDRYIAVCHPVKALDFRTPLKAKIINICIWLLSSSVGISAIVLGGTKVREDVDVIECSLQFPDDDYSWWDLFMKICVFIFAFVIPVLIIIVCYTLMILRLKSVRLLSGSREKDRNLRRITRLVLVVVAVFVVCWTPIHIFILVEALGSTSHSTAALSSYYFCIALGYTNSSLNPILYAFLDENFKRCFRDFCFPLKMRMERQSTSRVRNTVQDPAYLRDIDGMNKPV

[10] = molecular target: D(1A) dopamine receptor (Homo sapiens, UniProt P21728); assay: Displacement of [3H]SCH23390 from human dopamine D1 receptor expressed in HEK293T cells by radioligand binding assay relative to control; type: cell-based; set-up: concentration or dose not given beside the values; details: concentration not given here
Chain of D(1A) dopamine receptor (P21728 whole entry): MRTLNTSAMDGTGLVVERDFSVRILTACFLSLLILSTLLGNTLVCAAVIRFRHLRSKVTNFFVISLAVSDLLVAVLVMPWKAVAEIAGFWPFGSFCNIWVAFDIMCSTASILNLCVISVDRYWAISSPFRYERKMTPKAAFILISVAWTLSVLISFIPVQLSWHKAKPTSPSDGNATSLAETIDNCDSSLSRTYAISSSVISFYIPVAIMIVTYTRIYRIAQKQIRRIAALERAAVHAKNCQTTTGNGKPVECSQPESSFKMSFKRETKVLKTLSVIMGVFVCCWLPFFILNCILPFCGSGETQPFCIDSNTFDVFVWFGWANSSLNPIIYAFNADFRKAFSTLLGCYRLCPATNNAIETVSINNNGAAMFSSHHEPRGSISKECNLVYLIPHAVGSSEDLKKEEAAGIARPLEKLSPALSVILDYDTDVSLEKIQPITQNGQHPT

[11] = molecular target: T6, D(1B) dopamine receptor (Homo sapiens, UniProt P21918); assay: Displacement of [3H]SCH23390 from human dopamine D5 receptor expressed in HEK293T cells by radioligand binding assay; type: cell-based
T6 sequence (P21918 whole entry): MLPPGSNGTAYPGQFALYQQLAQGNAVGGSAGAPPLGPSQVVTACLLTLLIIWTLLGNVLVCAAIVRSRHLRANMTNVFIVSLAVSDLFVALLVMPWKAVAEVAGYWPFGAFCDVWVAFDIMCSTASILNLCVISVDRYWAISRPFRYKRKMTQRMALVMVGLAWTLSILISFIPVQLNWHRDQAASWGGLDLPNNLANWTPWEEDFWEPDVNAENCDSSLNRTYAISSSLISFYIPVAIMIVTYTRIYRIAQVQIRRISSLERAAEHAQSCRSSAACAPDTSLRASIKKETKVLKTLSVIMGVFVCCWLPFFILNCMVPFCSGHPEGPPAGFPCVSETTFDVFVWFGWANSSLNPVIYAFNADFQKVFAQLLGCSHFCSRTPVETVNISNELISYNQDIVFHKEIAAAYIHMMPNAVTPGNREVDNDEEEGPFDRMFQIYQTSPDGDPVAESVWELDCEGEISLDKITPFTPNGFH

[12] = system: Mus musculus; assay: Toxicity in C57BL/6J mouse assessed as decrease in blood urea nitrogen level at 5 mg/kg, ip treated daily for 7 consecutive days measured after 24 hrs post last dose […]; details: in vivo
[13] = molecular target: T7, D(2) dopamine receptor (Homo sapiens, UniProt P14416); assay: Displacement of [3H]N-methylspiperone from human dopamine D2 receptor expressed in stable fibroblast cells by radioligand binding assay relative to control; type: cell-based; set-up: concentration or dose not given beside the values; details: concentration not given here
T7 sequence (P14416 whole entry): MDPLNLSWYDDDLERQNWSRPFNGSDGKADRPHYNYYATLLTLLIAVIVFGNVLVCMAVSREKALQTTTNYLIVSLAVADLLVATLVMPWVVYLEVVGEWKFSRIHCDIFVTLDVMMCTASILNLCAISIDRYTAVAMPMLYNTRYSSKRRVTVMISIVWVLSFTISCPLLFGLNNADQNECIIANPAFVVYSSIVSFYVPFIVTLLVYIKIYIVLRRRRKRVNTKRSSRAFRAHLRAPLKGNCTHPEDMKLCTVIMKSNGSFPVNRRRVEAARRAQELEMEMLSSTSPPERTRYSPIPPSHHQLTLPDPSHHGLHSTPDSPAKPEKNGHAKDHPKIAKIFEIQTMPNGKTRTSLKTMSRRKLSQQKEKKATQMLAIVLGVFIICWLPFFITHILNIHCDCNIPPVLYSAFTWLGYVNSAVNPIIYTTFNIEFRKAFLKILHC

[14] = molecular target: T2, 5-hydroxytryptamine receptor 2A; assay: Displacement of [3H]Ketanserin from 5-HT2A receptor (unknown origin) by radioligand binding assay
[15] = system: NIH3T3; assay: Cytotoxicity against mouse NIH/3T3 cells assessed as reduction in cell viability after 24 hrs by MTT assay; type: cell-based; details: NIH3T3, 24 h; method in brief: as §1
[16] = system: Mus musculus; assay: Toxicity in C57BL/6J mouse assessed as reduction in alkaline phosphatase level at 5 mg/kg, ip treated daily for 7 consecutive days measured after 24 hrs post last dose […]; type: organism-based; details: in vivo
Method in brief: (§2)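 Female C57BL6 mice given 5 mg/kg i.p. daily for 7 days; blood taken at sacrifice 24 h after last dose for clinical chemistry panel: electrolytes, minerals, total protein, albumin, globulin, A/G ratio, BUN, ALT, AST, GLDH, cholestasis markers, ALP, bilirubin, amylase, creatine kinase.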

[17] = molecular target: T4, 5-hydroxytryptamine receptor 2B; assay: Displacement of [3H]LSD from human 5-HT2B receptor expressed in HEK cells by radioligand binding assay relative to control; type: cell-based; set-up: concentration or dose not given beside the values; details: concentration not given here
[18] = molecular target: Mu-type opioid receptor (Homo sapiens, UniProt P35372); assay: Displacement of [3H]DAMGO from human MOR expressed in HEK cells by radioligand binding assay relative to control; type: cell-based; set-up: concentration or dose not given beside the values; details: concentration not given here
Chain of Mu-type opioid receptor (P35372 whole entry): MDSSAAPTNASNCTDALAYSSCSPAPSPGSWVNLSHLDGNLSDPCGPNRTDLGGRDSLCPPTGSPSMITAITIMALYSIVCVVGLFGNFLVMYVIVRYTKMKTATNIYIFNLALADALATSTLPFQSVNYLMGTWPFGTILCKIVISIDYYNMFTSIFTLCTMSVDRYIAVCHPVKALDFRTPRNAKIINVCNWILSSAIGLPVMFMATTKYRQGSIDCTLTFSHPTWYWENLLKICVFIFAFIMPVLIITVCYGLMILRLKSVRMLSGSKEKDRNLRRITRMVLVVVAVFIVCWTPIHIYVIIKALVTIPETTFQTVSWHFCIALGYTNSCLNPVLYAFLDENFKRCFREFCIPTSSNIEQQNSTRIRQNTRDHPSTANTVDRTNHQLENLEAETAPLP

[19] = molecular target: Delta-type opioid receptor (Homo sapiens, UniProt P41143); assay: Displacement of [3H]DADLE from human DOR expressed in HEK cells by radioligand binding assay; type: cell-based; details: read-out: Ki
[20] = molecular target: 5-hydroxytryptamine receptor 5A (Homo sapiens, UniProt P47898); assay: Displacement of [3H]LSD from human 5-HT5A receptor expressed in Flp-In CHO cells by radioligand binding assay relative to control; type: cell-based; set-up: concentration or dose not given beside the values; details: concentration not given here
Chain of 5-hydroxytryptamine receptor 5A (P47898 whole entry): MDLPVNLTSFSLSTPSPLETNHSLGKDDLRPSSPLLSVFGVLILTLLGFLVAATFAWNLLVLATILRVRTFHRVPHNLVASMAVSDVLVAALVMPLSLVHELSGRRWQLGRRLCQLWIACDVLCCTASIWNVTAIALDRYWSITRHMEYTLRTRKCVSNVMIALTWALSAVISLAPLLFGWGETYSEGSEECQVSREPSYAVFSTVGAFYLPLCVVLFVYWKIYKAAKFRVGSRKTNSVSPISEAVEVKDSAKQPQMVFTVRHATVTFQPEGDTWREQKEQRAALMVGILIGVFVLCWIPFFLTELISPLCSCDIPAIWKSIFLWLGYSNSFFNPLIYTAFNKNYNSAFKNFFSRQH

[21] = molecular target: T7, D(2) dopamine receptor; assay: Displacement of [3H]N-methylspiperone from human dopamine D2 receptor expressed in stable fibroblast cells by radioligand binding assay; type: cell-based
[22] = molecular target: T6, D(1B) dopamine receptor; assay: Displacement of [3H]SCH23390 from human dopamine D5 receptor expressed in HEK293T cells by radioligand binding assay relative to control; type: cell-based; set-up: concentration or dose not given beside the values; details: concentration not given here
[23] = system: MDA-MB-231; assay: Cytotoxicity against human MDA-MB-231 cells assessed as reduction in cell viability after 72 hrs by MTT assay; type: functional, cell-based; details: MDA-MB-231, 72 h; method in brief: as §1
[24] = molecular target: Sodium-dependent noradrenaline transporter (Homo sapiens, UniProt P23975); assay: Displacement of [3H]Nisoxetine from human NET expressed in HEK cells by radioligand binding assay relative to control; type: cell-based
Chain of Sodium-dependent noradrenaline transporter (P23975 whole entry): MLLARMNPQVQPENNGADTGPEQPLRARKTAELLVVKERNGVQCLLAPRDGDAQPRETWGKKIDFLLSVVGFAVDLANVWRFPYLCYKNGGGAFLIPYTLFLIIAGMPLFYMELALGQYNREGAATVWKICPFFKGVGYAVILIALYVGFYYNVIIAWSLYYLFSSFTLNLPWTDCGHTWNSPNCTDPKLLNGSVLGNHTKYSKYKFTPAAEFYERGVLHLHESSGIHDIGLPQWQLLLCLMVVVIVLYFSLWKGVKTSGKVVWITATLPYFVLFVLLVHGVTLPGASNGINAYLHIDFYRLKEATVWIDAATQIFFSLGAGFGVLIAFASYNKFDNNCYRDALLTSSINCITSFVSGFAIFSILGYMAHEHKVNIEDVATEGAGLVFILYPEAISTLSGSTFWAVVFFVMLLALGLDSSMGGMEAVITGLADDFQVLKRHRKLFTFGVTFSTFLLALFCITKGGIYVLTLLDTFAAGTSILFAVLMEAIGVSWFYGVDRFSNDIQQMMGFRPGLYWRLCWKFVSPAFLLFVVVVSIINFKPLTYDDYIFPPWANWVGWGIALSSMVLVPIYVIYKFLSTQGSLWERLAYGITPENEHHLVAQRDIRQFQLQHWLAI

[25] = system: NIH3T3; assay: Cytotoxicity against mouse NIH/3T3 cells assessed as reduction in cell viability after 48 hrs by MTT assay; type: cell-based; details: NIH3T3, 48 h; method in brief: as §1
[26] = system: Mus musculus; assay: Toxicity in C57BL/6J mouse assessed as increase in glutamate dehydrogenase level at 5 mg/kg, ip treated daily for 7 consecutive days measured after 24 hrs post last dose […]; type: organism-based; details: in vivo; method in brief: as §2
[27] = molecular target: T5, Kappa-type opioid receptor; assay: Displacement of [3H]U69593 from KOR (unknown origin) expressed in HEK cells by radioligand binding assay; type: cell-based
[28] = molecular target: T3, 5-hydroxytryptamine receptor 6; assay: Displacement of [3H]LSD from human 5-HT6 receptor expressed in HEK cells by radioligand binding assay; type: cell-based
[29] = molecular target: T8, D(4) dopamine receptor (Homo sapiens, UniProt P21917); assay: Displacement of [3H]N-methylspiperone from human dopamine D4 receptor by radioligand binding assay
T8 sequence (P21917 whole entry): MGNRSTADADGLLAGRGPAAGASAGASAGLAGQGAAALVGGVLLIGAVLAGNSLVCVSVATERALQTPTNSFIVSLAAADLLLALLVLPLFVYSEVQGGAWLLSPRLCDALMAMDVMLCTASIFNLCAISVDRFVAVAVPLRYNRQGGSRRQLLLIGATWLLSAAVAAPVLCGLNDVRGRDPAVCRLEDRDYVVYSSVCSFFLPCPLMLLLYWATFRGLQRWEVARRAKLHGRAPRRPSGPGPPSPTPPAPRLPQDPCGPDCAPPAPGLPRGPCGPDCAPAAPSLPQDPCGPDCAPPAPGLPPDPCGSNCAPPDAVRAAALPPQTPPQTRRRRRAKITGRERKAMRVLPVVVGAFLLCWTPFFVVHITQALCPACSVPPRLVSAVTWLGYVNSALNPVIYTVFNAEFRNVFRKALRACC

[30] = molecular target: Sodium-dependent serotonin transporter (Homo sapiens, UniProt P31645); assay: Displacement of [3H]Citalopram from human SERT expressed in HEK cells by radioligand binding assay; type: cell-based

For `OC1(c2ccc(Cl)c(C(F)(F)F)c2)CCN(CCCC(c2ccc(F)cc2)c2ccc(F)cc2)CC1` [PENFLURIDOL], the inhibition [1] was 98.2%, the Ki [2] was 1.71 µM and the Drug uptake [3] was “Active”. For the same compound, the IC50 [4] was 4.3 µM, the inhibition [5] was 95.2% and the “inhibition (INH)” value [6] was 89.1%. The inhibition [7] was 96%, the Ki [8] was 0.184 µM and the inhibition [9] was 94.6%. The inhibition [10] was 96.5%, the Ki [11] was 0.125 µM and the Activity [12] was “Toxic”. For the same compound, the inhibition [13] was 71.5%, the Ki [14] was 0.361 µM and the IC50 [15] was 6.03 µM. For the same compound, the Activity [16] was “Toxic”, the inhibition [17] was 97.3% and the inhibition [18] was 87%. For the same compound, the Ki [19] was 1.71 µM, the inhibition [20] was 95% and the Ki [21] was 0.159 µM. The inhibition [22] was 82.9%, the IC50 [23] was 5.1 µM and the “inhibition (INH)” value [24] was 86.2%. For the same compound, the IC50 [25] was 6.09 µM and the Activity [26] was “Toxic”.

`OC1(c2ccc(Cl)c(C(F)(F)F)c2)CCN(CCCCN(c2ccc(F)cc2)c2ccc(F)cc2)CC1` gave an inhibition [1] of 82.5%, a Ki [2] of 10 µM and an IC50 [4] of 8.2 µM. For the same compound, the inhibition [5] was 92.6%, the “inhibition (INH)” value [6] was 86.6% and the inhibition [7] was 68%. The Ki [8] was 0.509 µM, the Ki [27] was 10 µM and the inhibition [9] was 70.3%. It also gave an inhibition [10] of 77.9%, a Ki [11] of 0.744 µM and an inhibition [13] of 65.8%. It also gave a Ki [14] of 6.06 µM, a Ki [28] of 1.67 µM and an IC50 [15] of 12.1 µM. It also gave a Ki [29] of 10 µM, an inhibition [17] of 82.4% and an inhibition [18] of 61.5%. It also gave a Ki [19] of 10 µM, an inhibition [20] of 50% and a Ki [21] of 0.55 µM. For the same compound, the inhibition [22] was 84.6%, the IC50 [23] was 9.2 µM and the “inhibition (INH)” value [24] was 88.2%. For the same compound, the IC50 [25] was 11.6 µM and the Ki [30] was 10 µM.

Compound `OC1(c2ccc(Cl)c(C(F)(F)F)c2)CCN(CCCC(c2ccccc2)c2ccccc2)CC1` has an inhibition [1] of 97.4%, a Ki [2] of 0.121 µM and an IC50 [4] of 9.2 µM. The inhibition [5] was 94.3%, the “inhibition (INH)” value [6] was 87.5% and the inhibition [7] was 72.8%. It also gave a Ki [8] of 0.374 µM, a Ki [27] of 1.33 µM and an inhibition [9] of 98%. The inhibition [10] was 97.2%, the Ki [11] was 0.121 µM and the inhibition [13] was 100%. For the same compound, the Ki [14] was 1 µM, the Ki [28] was 1.69 µM and the IC50 [15] was 12.2 µM. The Ki [29] was 0.058 µM, the inhibition [17] was 92.5% and the inhibition [18] was 90.3%. It also gave a Ki [19] of 1.53 µM, a Ki [21] of 0.038 µM and an inhibition [22] of 89.4%. For the same compound, the IC50 [23] was 8.4 µM, the “inhibition (INH)” value [24] was 90.6% and the IC50 [25] was 12 µM. For the same compound, the Ki [30] was 1.18 µM.

With `OC1(c2ccc(Cl)c(C(F)(F)F)c2)CCN(CCCCC(c2ccc(F)cc2)c2ccc(F)cc2)CC1` the inhibition [1] was 95.7%, the Ki [2] was 0.529 µM and the Drug uptake [3] was “Active”. For the same compound, the IC50 [4] was 4.2 µM, the inhibition [5] was 96.3% and the “inhibition (INH)” value [6] was 91.6%. It also gave an inhibition [7] of 80%, a Ki [8] of 0.423 µM and a Ki [27] of 2.67 µM. It also gave an inhibition [9] of 96%, an inhibition [10] of 92.6% and a Ki [11] of 0.529 µM. For the same compound, the Activity [12] was “Non-Toxic”, the inhibition [13] was 99.2% and the Ki [14] was 1 µM. For the same compound, the Ki [28] was 1.67 µM, the IC50 [15] was 6.5 µM and the Activity [16] was “Non-Toxic”. The Ki [29] was 0.385 µM, the inhibition [17] was 93.3% and the inhibition [18] was 89%. For the same compound, the Ki [19] was 1.41 µM, the inhibition [20] was 75.8% and the Ki [21] was 0.194 µM. For the same compound, the inhibition [22] was 88.2%, the IC50 [23] was 4.8 µM and the “inhibition (INH)” value [24] was 98.3%. The IC50 [25] was 5.3 µM, the Activity [26] was “Non-Toxic” and the Ki [30] was 0.428 µM.
